Measurements: ChEMBL document CHEMBL4007393 (J Med Chem, 2017)
In brackets after ≈: the same amount, converted by molar mass.

Experiments:
[1] = Plasma concentration in FVB mouse at 30 mg/kg, administered through oral gavage as single dose measured after 48 hrs post dose by LC-MS analysis; type: ADME, organism-based
Method in brief: (§1)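 Non-infected mice given one oral gavage dose of 30 mg/kg as an aqueous suspension. Terminal cardiac blood taken under isoflurane, centrifuged at 4 °C, plasma stored at -20 °C. Plasma proteins precipitated with acetonitrile (2:1 or 3:1), supernatant run by LC/MS with diazepam internal standard against a blank mouse plasma calibration curve. PK parameters calculated noncompartmentally.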

[2] = Cmax in FVB mouse at 30 mg/kg, administered through oral gavage as single dose by LC-MS analysis; type: ADME, organism-based; set-up: dose 30 mg/kg, route oral; conditions: in vivo; method in brief: as §1
[3] = Kinetic solubility of the compound in water after 30 mins by nephelometric analysis; type: physicochemical; conditions: read-out: Kinetic_solubility
Method in brief: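 DMSO stock diluted into water to 1% final DMSO and left at ambient temperature for 30 min. Solubility range read by nephelometry.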

[4] = AUC (0 to infinity) in FVB mouse at 30 mg/kg, administered through oral gavage as single dose by LC-MS analysis; type: ADME, organism-based; set-up: dose 30 mg/kg, time infinity, route oral; conditions: in vivo; method in brief: as §1
[5] = Plasma concentration in rat at 300 mg/kg, po administered every third day for 5 doses measured after 2 weeks; type: ADME, organism-based
Method in brief: (§2)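 Male rats dosed by oral gavage at 100 or 300 mg/kg every third day for 5 doses, in the same vehicle as the mouse efficacy and exposure studies; vehicle controls included. Endpoints: general condition, body weight, clinical biochemistry, histopathology, mortality and plasma concentrations.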

Rattus norvegicus = test: Drug accumulation in rat at 100 to 300 mg/kg, po administered every third day for 5 doses measured after 2 weeks relative to control; type: ADME, organism-based; conditions: in vivo, 336 h
Method in brief: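 Male rats were given oral gavage doses of 100 or 300 mg/kg every third day for five doses, alongside a vehicle group. The vehicle was the same formulation used for the mouse efficacy studies. Plasma concentrations were followed over the dosing period to assess accumulation, together with general condition, body weight, biochemistry and histopathology.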

[6] = Plasma concentration in rat at 100 mg/kg, po administered every third day for 5 doses measured after 2 weeks; type: ADME, organism-based; method in brief: as §2

For c1cc([C@H]2CC[C@]3(CC2)OOC2(O3)C3CC4CC(C3)CC2C4)ccc1OCCOC1CCNCC1 (stereo partly drawn), the concentration at 48 h [1] was 97.6 nM, the Cmax [2] was 633 nM and the solubility kinetic at 0.5 h [3] was 50 to 100 µg/mL (≈ 103 to 207 µM). For the same compound, the AUC(0-inf) [4] was 19 µM·h.

Work on c1cc([C@H]2CC[C@]3(CC2)OOC2(O3)C3CC4CC(C3)CC2C4)ccc1OCCC1CCNCC1 (stereo partly drawn) yielded a concentration at 48 h [1] of 192 nM, a Cmax [2] of 1190 nM and a solubility kinetic at 0.5 h [3] greater than 100 µg/mL. It also gave an AUC(0-inf) [4] of 34.1 µM·h.

Compound [O-][S+]1CCN(CCCOc2ccc([C@H]3CC[C@]4(CC3)OOC3(O4)C4CC5CC(C4)CC3C5)cc2)CC1 (stereo partly drawn) has a solubility kinetic at 0.5 h [3] of less than 1.6 µg/mL and a concentration at 336 h [5] of 1000 to 2000 ng/mL.

In the case of c1cc([C@H]2CC[C@]3(CC2)OOC2(O3)C3CC4CC(C3)CC2C4)ccc1OCCN1CCCOCC1 (stereo partly drawn), the concentration at 48 h [1] is reported as 13.2 nM, the Cmax [2] is reported as 2610 nM and the solubility kinetic at 0.5 h [3] is reported as 3.1 to 6.3 µg/mL (≈ 6.41 to 13 µM). It also gave an AUC(0-inf) [4] of 16.8 µM·h.

Compound NCCOc1ccc([C@H]2CC[C@]3(CC2)OOC2(O3)C3CC4CC(C3)CC2C4)cc1 (stereo partly drawn) has a concentration at 48 h [1] of 4.73 nM, a fold change (FC) (Rattus norvegicus) of 1 to 4 and a Cmax [2] of 287 nM. The solubility kinetic at 0.5 h [3] was greater than 100 µg/mL and the AUC(0-inf) [4] was 3.42 µM·h.

In the case of O[C@H]1CC[C@H](NCCCOc2ccc([C@H]3CC[C@]4(CC3)OOC3(O4)C4CC5CC(C4)CC3C5)cc2)CC1 (stereo partly drawn), the concentration at 48 h [1] is reported as 26.5 nM, the Cmax [2] is reported as 721 nM and the solubility kinetic at 0.5 h [3] is reported as greater than 100 µg/mL. The AUC(0-inf) [4] was 12.8 µM·h.

CC(C)(CN)Oc1ccc([C@H]2CC[C@]3(CC2)OOC2(O3)C3CC4CC(C3)CC2C4)cc1 (stereo partly drawn) showed a concentration at 48 h [1] of 7.97 nM, a Cmax [2] of 529 nM and a solubility kinetic at 0.5 h [3] greater than 100 µg/mL. For the same compound, the AUC(0-inf) [4] was 11.3 µM·h.

For N[C@H]1CC[C@@H](Oc2ccc([C@H]3CC[C@]4(CC3)OOC3(O4)C4CC5CC(C4)CC3C5)cc2)CC1 (stereo partly drawn), the concentration at 48 h [1] was 145 nM, the fold change (FC) (Rattus norvegicus) was 1 to 4 and the Cmax [2] was 1170 nM. The solubility kinetic at 0.5 h [3] was 25 to 50 µg/mL (≈ 55.1 to 110 µM) and the AUC(0-inf) [4] was 29.5 µM·h.

Work on CC(C)(O)CN1CCC(Oc2ccc([C@H]3CC[C@]4(CC3)OOC3(O4)C4CC5CC(C4)CC3C5)cc2)CC1 (stereo partly drawn) yielded a concentration at 48 h [1] of 22.7 nM, a Cmax [2] of 1810 nM and a solubility kinetic at 0.5 h [3] of 1.6 to 3.1 µg/mL (≈ 3.13 to 6.06 µM). For the same compound, the concentration at 336 h [5] was 1000 to 2000 ng/mL and the AUC(0-inf) [4] was 27.7 µM·h.

O=C(c1ccc([C@H]2CC[C@]3(CC2)OOC2(O3)C3CC4CC(C3)CC2C4)cc1)N1CCNCC1 (stereo partly drawn) gave a solubility kinetic at 0.5 h [3] greater than 100 µg/mL.

CC(C)(N)CNC(=O)C[C@H]1CC[C@]2(CC1)OOC1(O2)C2CC3CC(C2)CC1C3 (stereo partly drawn) showed a concentration at 48 h [1] of less than 1 nM, a Cmax [2] of 776 nM and a solubility kinetic at 0.5 h [3] greater than 100 µg/mL. The AUC(0-inf) [4] was 2.61 µM·h.

Work on c1cc([C@H]2CC[C@]3(CC2)OOC2(O3)C3CC4CC(C3)CC2C4)ccc1OC1CCNCC1 (stereo partly drawn) yielded a concentration at 48 h [1] of 49.4 nM, a Cmax [2] of 810 nM and a solubility kinetic at 0.5 h [3] greater than 100 µg/mL. For the same compound, the AUC(0-inf) [4] was 16.4 µM·h.

c1cc([C@H]2CC[C@]3(CC2)OOC2(O3)C3CC4CC(C3)CC2C4)ccc1OCCN1CCNCC1 (stereo partly drawn) showed a concentration at 48 h [1] of 23.9 nM, a Cmax [2] of 752 nM and a solubility kinetic at 0.5 h [3] greater than 100 µg/mL. It also gave an AUC(0-inf) [4] of 16.8 µM·h.

With c1cc([C@H]2CC[C@]3(CC2)OOC2(O3)C3CC4CC(C3)CC2C4)ccc1OCC1CCNCC1 (stereo partly drawn) the concentration at 48 h [1] was 17.9 nM, the Cmax [2] was 465 nM and the solubility kinetic at 0.5 h [3] was 12.5 to 25 µg/mL (≈ 27.6 to 55.1 µM). For the same compound, the AUC(0-inf) [4] was 8.9 µM·h.

In the case of CC(C)(O)CNCCCOc1ccc([C@H]2CC[C@]3(CC2)OOC2(O3)C3CC4CC(C3)CC2C4)cc1 (stereo partly drawn), the concentration at 48 h [1] is reported as 36 nM, the Cmax [2] is reported as 1210 nM and the solubility kinetic at 0.5 h [3] is reported as greater than 100 µg/mL. The concentration at 336 h [5] was greater than 1900 ng/mL and the AUC(0-inf) [4] was 22.8 µM·h.

c1ccc([C@H]2CC[C@]3(CC2)OOC2(O3)C3CC4CC(C3)CC2C4)c(OCCN2CCOCC2)c1 (stereo partly drawn) showed a solubility kinetic at 0.5 h [3] of 3.1 to 6.3 µg/mL (≈ 6.6 to 13.4 µM).

Work on CS(=O)(=O)N1CCN(CCCOc2ccc([C@H]3CC[C@]4(CC3)OOC3(O4)C4CC5CC(C4)CC3C5)cc2)CC1 (stereo partly drawn) yielded a solubility kinetic at 0.5 h [3] of less than 1.6 µg/mL.

Work on CC1(C)CC(O)(COc2ccc([C@H]3CC[C@]4(CC3)OOC3(O4)C4CC5CC(C4)CC3C5)cc2)CC(C)(C)N1 (stereo partly drawn) yielded a concentration at 48 h [1] of 122 nM, a Cmax [2] of 1000 nM and a solubility kinetic at 0.5 h [3] greater than 100 µg/mL. The AUC(0-inf) [4] was 32.9 µM·h.

c1cc([C@H]2CC[C@]3(CC2)OOC2(O3)C3CC4CC(C3)CC2C4)ccc1OCCN1CCC1 (stereo partly drawn) gave a solubility kinetic at 0.5 h [3] greater than 100 µg/mL.

Work on NCCCCOc1ccc([C@H]2CC[C@]3(CC2)OOC2(O3)C3CC4CC(C3)CC2C4)cc1 (stereo partly drawn) yielded a concentration at 48 h [1] of 23.4 nM, a Cmax [2] of 370 nM and a solubility kinetic at 0.5 h [3] of 50 to 100 µg/mL (≈ 117 to 234 µM). For the same compound, the AUC(0-inf) [4] was 11 µM·h.

Compound c1cc([C@H]2CC[C@]3(CC2)OO[C@]2(O3)C3CC4CC(C3)CC2C4)ccc1OCCN1CCOCC1 [ARTEFENOMEL] has a concentration at 48 h [1] of 132 nM, a concentration at 336 h [6] of 4600 ng/mL and a Cmax [2] of 3800 nM. The solubility kinetic at 0.5 h [3] was less than 1.6 µg/mL, the concentration at 336 h [5] was 6300 ng/mL and the AUC(0-inf) [4] was 38.7 µM·h.

In the case of FC1(F)C2CC3CC1CC(C2)C31OO[C@]2(CC[C@@H](c3ccc(OCCN4CCOCC4)cc3)CC2)O1 (stereo partly drawn), the solubility kinetic at 0.5 h [3] is reported as 1.6 to 3.1 µg/mL (≈ 3.16 to 6.13 µM).

c1cc([C@H]2CC[C@]3(CC2)OOC2(O3)C3CC4CC(C3)CC2C4)ccc1OCCCN1CCOCC1 (stereo partly drawn) gave a solubility kinetic at 0.5 h [3] of 1.6 to 3.1 µg/mL (≈ 3.31 to 6.41 µM).

For c1cc([C@H]2CC[C@]3(CC2)OOC2(O3)C3CC4CC(C3)CC2C4)ccc1OCCN1CCCCC1 (stereo partly drawn), the solubility kinetic at 0.5 h [3] was 6.3 to 12.5 µg/mL (≈ 13.5 to 26.7 µM).

CC(C)(N)CCOc1ccc([C@H]2CC[C@]3(CC2)OOC2(O3)C3CC4CC(C3)CC2C4)cc1 (stereo partly drawn) gave a concentration at 48 h [1] of 89.2 nM, a fold change (FC) (Rattus norvegicus) of 1 to 4 and a Cmax [2] of 1050 nM. The solubility kinetic at 0.5 h [3] was 50 to 100 µg/mL (≈ 113 to 226 µM) and the AUC(0-inf) [4] was 27.8 µM·h.

Work on NCCCOc1ccc([C@H]2CC[C@]3(CC2)OOC2(O3)C3CC4CC(C3)CC2C4)cc1 (stereo partly drawn) yielded a fold change (FC) (Rattus norvegicus) of 1 to 4.

In the case of c1cc([C@H]2CC[C@]3(CC2)OOC2(O3)C3CC4CC(C3)CC2C4)ccc1CN1CCOCC1 (stereo partly drawn), the solubility kinetic at 0.5 h [3] is reported as 1.6 to 3.1 µg/mL (≈ 3.64 to 7.05 µM).

c1cc([C@H]2CC[C@]3(CC2)OOC2(O3)C3CC4CC(C3)CC2C4)ccc1OCCN1CC2(COC2)C1 (stereo partly drawn) gave a solubility kinetic at 0.5 h [3] of 50 to 100 µg/mL (≈ 104 to 208 µM).

Work on NC1CCN(S(=O)(=O)c2ccc([C@H]3CC[C@]4(CC3)OOC3(O4)C4CC5CC(C4)CC3C5)cc2)CC1 (stereo partly drawn) yielded a solubility kinetic at 0.5 h [3] of 12.5 to 25 µg/mL (≈ 24.9 to 49.7 µM).
